Bioassay records deposited in PubChem by several laboratories.
Compounds with a hit are over-represented: about 2.6% of the library has one in this group of screens.
HSF1 activator: increases HSF-1 driven luciferase reporter signal; activation, % at 9 µM; actives 1.7% (n = 300,000); NIH3T3-HGL HSF-1 luciferase reporter, MG132, 8 h; 100% = twice DMSO control signal;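 active = mean replicate activation of at least 50% with a set share of replicates each reaching 50%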;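 note: 0% = median of the neutral control wells and 100% = twice that signal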
MDM2 E3 inh: Mdm2 E3 ligase (human) inhibition. Q00987. cell-based MDM2 ubiquitination luciferase reporter, 2 h; 0 = plate control, 100 = twice control, blank-subtracted. signal enhancement, % at 5 µM. actives 0.11% (n = 210,000);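 active = signal enhancement of 30% or more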;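 note: luminescence tracks abundance of the self-degrading MDM2-luciferase fusion protein; higher signal means inhibition of MDM2 E3 ligase activity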
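Test system: mammalian cells stably expressing self-ubiquitinating, self-degrading MDM2 E3–luciferase fusion; Amount: 2000 cells in each well; Medium: DMEM; Schedule: 4 h settle plus 2 h compound, 37 °C; Technique: SteadyLite luciferase luminescence after 15 min room-temperature reagent incubation; Benchmarks: plate control and blank wells.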
Hsp70 act: transcriptional activators of Hsp70. HeLa Hsp70 promoter luciferase reporter, luminescence; scaled: vehicle 0, proteasome-inhibitor control 100%. activation, % at 10 µM. actives 0.04% (n = 200,000);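 active = activation above the mean across all tested compounds plus 3 SD, cutoff set per campaign, cut at about 5.5% in these data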;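 note: 100% = MG132 at 30 µM as the positive control and 0% = DMSO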
HSV replic up: HSV replication enhancement. HSV replication augmentation in cells, fold increase. maximum fold increase. actives 0.005% (n = 220,000). AID 1956; in the data active = maximum fold increase above about 1.5; tested in PC3 cells
Rad51 HR inh: blocks human Rad51 in homologous recombination; Q06609; hRad51 DNA strand exchange, fluorescence dequenching; inhibition, % at 10 µM; actives 0.085% (n = 200,000);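 active = inhibition above 40% at the single screening dose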;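 note: 0% = DMSO control wells and 100% = blanks with heterologous ssDNA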
Target sequence (Q06609 whole entry, looked up): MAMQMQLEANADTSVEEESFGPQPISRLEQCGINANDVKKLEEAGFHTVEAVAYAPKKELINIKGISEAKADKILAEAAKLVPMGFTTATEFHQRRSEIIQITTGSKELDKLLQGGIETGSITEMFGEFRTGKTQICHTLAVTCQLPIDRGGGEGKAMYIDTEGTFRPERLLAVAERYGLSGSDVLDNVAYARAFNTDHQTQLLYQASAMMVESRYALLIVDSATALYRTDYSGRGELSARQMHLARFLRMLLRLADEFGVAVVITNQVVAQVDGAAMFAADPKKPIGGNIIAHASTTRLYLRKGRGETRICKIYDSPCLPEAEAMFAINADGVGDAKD
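Material: Human Rad51 nucleoprotein filaments preassembled on unlabelled ssDNA | Also added: Labelled 47-mer dsDNA for strand exchange | Dosing: Single dose, 10 µM final compound | Schedule: 30-min compound preincubation and 15-min exchange, both room temperature | Technique: Fluorescence dequenching at 485/520 nm | Measure: Percent inhibition relative to plate controls and blanks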
HSF1 inh: HSF1 inhibition; activity change, negative = inhibition, % at 7.5 µM (by protocol); AID 2098; actives 0.77% (n = 300,000); NIH3T3-HGL HSE-luciferase, MG132-induced, luminescence 8 h; active compounds read low;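 active = more than half of replicate wells show activity change below -50%, luminescence cut by over half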;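 note: luciferase reports HSF-1 transcriptional activity via heat shock element; 0% = median of DMSO wells and -100% = zero luminescence signal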
* hit, by the source's call; i = inactive; . = no result given.

SMILES	HSF1 activator	MDM2 E3 inh	Hsp70 act	HSV replic up	Rad51 HR inh	HSF1 inh
O=C(Nc1ccccc1C(F)(F)F)c1cc(-c2ccccc2O)on1	65.5*	4.5	0.5	i	-0.3	23.1
O=S(=O)(c1ccc(-n2cnnn2)cc1)N1CCNCC1	82.6*	.	.	.	.	42.6
Clc1c(-c2ccccc2)nnn1-c1ccccc1	75.4*	-11.6	-0.1	i	.	40.8
COc1ccccc1NC(=O)c1cc(S(=O)(=O)NC2CCCC2)ccc1F	7.1	.	.	.	.	-5.9
CC(C)(C)c1nnc(NC(=O)Nc2ccc(Cl)cc2)s1	24.0	-12.2	.	i	13.3	0.9
COc1ccc(-c2cn3cc(C)ccc3n2)cc1OC	95.6*	-32.1	-0.2	i	-7.4	71.1
Cc1nn(Cc2ccccc2)c(C)c1NC(=O)c1noc2c1CCc1ccccc1-2	-72.0	-0.5	0.2	i	11.2	-67.2*
Cc1ccc(OC(=O)COc2ccccc2)c(-n2nc3ccccc3n2)c1	51.1*	-36.9	0.2	i	6.3	40.8
Cc1cc(Cl)ccc1OCc1cn2cccnc2n1	94.3*	-55.9	0.4	i	2.1	77.8
O=C(N/N=C/C(Cl)=C/c1ccccc1)c1ccccc1F	76.0*	.	.	.	.	32.7
Cc1cc(C)c(S(=O)(=O)c2ccccc2)c(OC(=O)c2cc(F)c(F)cc2Cl)n1	5.6	35.3*	-0.3	i	-4.2	-3.9
Cc1ccc(-n2nnnc2-c2cccs2)cc1[N+](=O)[O-]	-8.6	.	.	.	.	-4.2
Cc1ccc(/C=C2/C(=O)ON=C2c2ccccc2)o1	86.1*	0.8	.	i	2.1	34.4
Cc1ccc(N=CC2=C(O)CC(c3ccccc3Cl)CC2=O)cc1 (stereo not drawn)	0.3	-9.1	.	i	9.9	4.5
Cc1cccc(NC(=O)C2CCN(S(=O)(=O)c3ccc4c(c3)NC(=O)CO4)CC2)c1C	72.8*	.	.	.	.	24.2
N=C1c2ccccc2CN1NC(=O)CC12CC3CC(CC(C3)C1)C2	-7.7	-2.6	-0.2	i	-7.9	5.2
OC(COc1ccc2c(c1)CCC2)Cn1cnc2ccccc21 (stereo not drawn)	11.5	-12.0	0.5	i	127.5*	14.6
Cc1c(/C(O)=C2/C(=O)C(=O)N(CCN3CCOCC3)C2c2ccccn2)cnn1-c1ccccc1 (stereo not drawn)	-85.6	-53.0	-0.4	i	8.2	-85.3*
CC(=O)n1c2c(c3ccccc31)OC(N)=C(C#N)C2c1cccc(Cl)c1Cl (stereo not drawn)	74.3*	-15.1	-0.4	i	-8.6	26.6
O=C(COC(=O)CNC(=O)c1ccccc1F)NCCNC(=O)COC(=O)CNC(=O)c1ccccc1F	-7.7	.	.	.	.	-1.1
COc1cc(NC(=O)c2ccccc2)c(C)cc1NC(=O)CC(CC(=O)O)c1ccccc1 (stereo not drawn)	-1.0	.	.	.	.	0.2
COc1ccc2nc(NC(=O)Cc3cccs3)sc2c1	64.6*	-16.1	0.3	i	0.0	36.9
Cn1cc([N+](=O)[O-])c(C(=O)Nc2ccc(-c3nc4ccccc4[nH]3)cc2)n1	407.5*	0.5	-0.1	i	6.6	332.0
COC(=O)c1ccc(C23CC4(C2)[C@H](CN(CC2CCCCC2)[C@@H]4c2ccccc2)C3c2ccccc2)cc1 (stereo partly drawn)	-15.9	19.6	.	i	-3.9	-6.0
O=C1C2CC=CCC2C(=O)N1Cc1nnc(-c2ccc(Cl)cc2)o1 (stereo not drawn)	55.9*	-4.9	-0.1	i	-4.2	28.6
SMILES	HSF1 activator	MDM2 E3 inh	Hsp70 act	HSV replic up	Rad51 HR inh	HSF1 inh
CCOC(=O)N1CCN(C(=O)CN2C(=O)COc3ccc(S(=O)(=O)N4CCOCC4)cc32)CC1	58.3*	.	.	.	.	30.6
O=C(Nc1ccccc1C(=O)NCC1CCCO1)c1ccc(Cl)cc1 (stereo not drawn)	-1.5	.	.	.	.	-6.7
CCn1cc(S(=O)(=O)NCc2ccc3c(c2)OCO3)cn1	0.2	.	.	.	.	-3.2
C=CCN1c2ccccc2[C@]23C[C@@H](C(=O)OC)N(C(=O)c4ccc(Br)cc4)C2=NC(C(=O)OC)=C(C(=O)OC)[C@H]13	-74.6	3.3	.	i	-7.8	-69.3*
Cc1ccccc1CN1CCC(CNC(=O)C2CCCN(c3ncnc4c3nc3n4CCCCC3)C2)CC1 (stereo not drawn)	-0.1	.	.	.	.	1.5
COC(=O)c1ccsc1NC(=O)CCc1ccccc1	67.5*	.	.	.	.	32.0
Cc1ccc(C(C(=O)NCC2CCCO2)N(C(=O)c2snc(C(N)=O)c2N)c2ccccc2F)o1 (stereo not drawn)	24.0	.	.	.	.	8.5
Cc1ccc(C2=NN(S(C)(=O)=O)C(c3cccs3)C2)cc1 (stereo not drawn)	41.6	-6.5	0.3	i	-4.2	11.4
CCC(NC(=S)NC1CCCCC1)c1ccccc1 (stereo not drawn)	-89.6	.	.	.	.	-86.8*
COc1ccc(OCc2cc(C(=O)N(C)Cc3cc(C)no3)no2)c(Cl)c1	29.9	.	.	.	.	37.2
COc1ccc(OCC(O)Cn2cnc(-c3ccc(Br)cc3)c2)cc1 (stereo not drawn)	12.8	-5.3	0.0	i	-3.6	-0.3
CCN(C(=O)COC(=O)c1c(C)nn(-c2ccccc2)c1C)C1CCS(=O)(=O)C1 (stereo not drawn)	15.8	2.2	0.0	i	12.1	-0.8
COC(=O)c1ccc(CN2CCN(CCc3ccccc3)C(CCO)C2)cc1 (stereo not drawn)	-78.0	-15.7	-0.1	i	6.0	-72.0*
Cc1cc(N)nc(=O)n1C1CC(O)C(CO)O1 (stereo not drawn)	7.1	.	.	.	.	7.1
CCN(C(=O)c1cc2c(=O)[nH]c3ccc(C)cc3c2s1)c1ccccc1C	42.6	-1.5	.	i	5.8	13.4
Cc1ccc(C(=O)CSc2nnc3ccccn23)c(C)c1	22.2	-45.7	0.0	i	1.7	10.8
COc1ccccc1NC(=O)C1CCN(S(=O)(=O)c2ccc3c(c2)NC(=O)CO3)CC1	-1.2	.	.	.	.	-4.7
Cc1ccnc(NC(=O)c2ccc(Cl)cc2Cl)n1	-18.4	-10.2	-0.3	i	-4.3	-0.9
Cc1ccc(-c2csc(NC(=O)c3cccc([N+](=O)[O-])c3)n2)cc1	63.8*	-4.9	0.1	.	.	20.4
Cc1cccc(-c2nnn(Cc3nnc(NC(=O)c4ccccc4)s3)n2)c1	-9.4	-8.2	-0.2	i	88.5*	-14.4
CCCC1CCc2c(sc(NC(=O)c3cccs3)c2C(N)=O)C1 (stereo not drawn)	61.2*	4.4	-0.2	i	3.4	31.0
CCCN=CC1=C(O)CC(c2ccccc2)CC1=O (stereo not drawn)	5.4	-7.2	-0.1	i	-10.8	3.3
COc1ccc(NC(=O)CCCn2c(=O)oc3ccccc32)cc1Cl	62.3*	11.9	-0.3	i	9.9	38.3
CN1C2CCC1/C(=C\c1ccccc1F)C(=O)/C2=C/c1ccccc1F	106.0*	1.9	0.4	i	-19.3	75.0
C#CCN(C(=O)c1ccc(OC2CCN(Cc3ccccn3)CC2)cc1)C1CCCCC1	-7.6	.	.	.	.	-4.4
COc1ccc(CCNC(=O)Nc2cccs2)c(OC)c1	8.5	.	.	.	.	1.7
CCOC(=O)C(=O)Nc1nccs1	3.5	-1.7	-0.4	i	0.5	-5.9
